We go through 22 compounds from ChEMBL document CHEMBL1142327, “2-Amino-N-pyrimidin-4-ylacetamides as A2A receptor antagonists: 2. Reduction of hERG activity, observed species selectivity, and structure-activity relationships” (J Med Chem, 2008).

Data set [1] has as its target Adenosine receptor A2a (Rattus norvegicus, UniProt P30543). In words: Displacement of [3H]-ZM 241385 from rat adenosine A2A receptor expressed in CHO cell membrane. It counts as cell membranes.
Another data set is filed under the species Homo sapiens. In words: Selectivity ratio of Ki for human adenosine A1 receptor to Ki for human adenosine A2A receptor. In a few lines:
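Stably transfected Flp-In HEK293 membranes with human A1 or A2A receptors (1–2 µg protein) were preincubated 30 min at room temp with adenosine deaminase. They were then incubated 90 min with competitor and 1.0 nM [3H]-DPCPX (A1) or 2.0 nM [3H]-ZM241385 (A2A). Nonspecific binding used 1 µM DPCPX or CGS15943. Filtration and scintillation counting followed. […] Ratio is A1 Ki/A2A Ki.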

The target in a further data set is T1, Adenosine receptor A1 (Homo sapiens, UniProt P30542).
T1 sequence (P30542 whole entry): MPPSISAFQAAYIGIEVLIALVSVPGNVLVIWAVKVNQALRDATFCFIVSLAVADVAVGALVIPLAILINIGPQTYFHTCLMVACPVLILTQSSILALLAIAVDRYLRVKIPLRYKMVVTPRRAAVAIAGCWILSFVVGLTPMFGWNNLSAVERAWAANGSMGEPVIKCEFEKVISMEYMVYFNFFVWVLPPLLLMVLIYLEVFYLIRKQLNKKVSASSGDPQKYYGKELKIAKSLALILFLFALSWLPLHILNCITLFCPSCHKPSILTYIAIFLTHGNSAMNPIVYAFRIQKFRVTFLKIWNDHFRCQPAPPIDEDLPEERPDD
In words: Displacement of [3H]-DPCPX from human adenosine A1 receptor expressed in HEK293 cell membrane. It is filed as cell membranes. In a few lines:
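Flp-In HEK293 cell line stably expressing the human receptor, crude membranes used at 1–2 µg protein. Pre-incubated 30 min at room temperature with 10 µg/mL adenosine deaminase. Then incubated 90 min with 1.0 nM [3H]-DPCPX and graded competitor in 50 mM Tris-HCl pH 7.4, 1 mM EDTA, 10 mM MgCl2. Nonspecific binding defined with 1 µM DPCPX. Separated by filtration on GF/C, counted by scintillation. Ki from IC50 via Cheng-Prusoff. Mean of at least two runs.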

Data set [2] concerns the target Adenosine receptor A2a (Homo sapiens, UniProt P29274). Kind of data set: Displacement of [3H]-ZM 241385 from human adenosine A2A receptor expressed in HEK293 cell membrane. It counts as cell membranes. (In general: Loss of bound radioactivity is the signal in a displacement assay; it reports binding, not function.)
Another data set deals with Cytochrome P450 2D6 (Homo sapiens, UniProt P10635). In words: Inhibition of CYP2D6. It is filed as ADME.
Sequence of Cytochrome P450 2D6 (P10635 whole entry): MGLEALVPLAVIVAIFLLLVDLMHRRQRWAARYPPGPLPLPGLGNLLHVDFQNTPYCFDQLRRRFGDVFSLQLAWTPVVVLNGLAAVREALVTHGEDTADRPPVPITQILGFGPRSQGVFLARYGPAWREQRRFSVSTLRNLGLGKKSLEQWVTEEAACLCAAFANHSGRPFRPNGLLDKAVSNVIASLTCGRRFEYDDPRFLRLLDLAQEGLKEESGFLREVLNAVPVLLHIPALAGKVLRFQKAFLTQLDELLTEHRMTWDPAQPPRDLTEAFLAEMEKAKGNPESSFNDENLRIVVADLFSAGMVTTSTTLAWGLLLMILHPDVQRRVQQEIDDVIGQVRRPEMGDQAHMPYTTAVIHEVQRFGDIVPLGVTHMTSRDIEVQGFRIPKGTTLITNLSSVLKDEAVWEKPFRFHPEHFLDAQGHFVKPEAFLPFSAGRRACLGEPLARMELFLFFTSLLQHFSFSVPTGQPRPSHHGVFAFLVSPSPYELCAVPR
Data set [3] deals with Voltage-gated inwardly rectifying potassium channel KCNH2 (Homo sapiens, UniProt Q12809). In words: Inhibition of human ERG potassium current expressed in HEK293 cells by patch-clamp technique. (In general: The patch-clamp technique gives a direct electrical read-out from membranes.)
Sequence of Voltage-gated inwardly rectifying potassium channel KCNH2 (Q12809 whole entry): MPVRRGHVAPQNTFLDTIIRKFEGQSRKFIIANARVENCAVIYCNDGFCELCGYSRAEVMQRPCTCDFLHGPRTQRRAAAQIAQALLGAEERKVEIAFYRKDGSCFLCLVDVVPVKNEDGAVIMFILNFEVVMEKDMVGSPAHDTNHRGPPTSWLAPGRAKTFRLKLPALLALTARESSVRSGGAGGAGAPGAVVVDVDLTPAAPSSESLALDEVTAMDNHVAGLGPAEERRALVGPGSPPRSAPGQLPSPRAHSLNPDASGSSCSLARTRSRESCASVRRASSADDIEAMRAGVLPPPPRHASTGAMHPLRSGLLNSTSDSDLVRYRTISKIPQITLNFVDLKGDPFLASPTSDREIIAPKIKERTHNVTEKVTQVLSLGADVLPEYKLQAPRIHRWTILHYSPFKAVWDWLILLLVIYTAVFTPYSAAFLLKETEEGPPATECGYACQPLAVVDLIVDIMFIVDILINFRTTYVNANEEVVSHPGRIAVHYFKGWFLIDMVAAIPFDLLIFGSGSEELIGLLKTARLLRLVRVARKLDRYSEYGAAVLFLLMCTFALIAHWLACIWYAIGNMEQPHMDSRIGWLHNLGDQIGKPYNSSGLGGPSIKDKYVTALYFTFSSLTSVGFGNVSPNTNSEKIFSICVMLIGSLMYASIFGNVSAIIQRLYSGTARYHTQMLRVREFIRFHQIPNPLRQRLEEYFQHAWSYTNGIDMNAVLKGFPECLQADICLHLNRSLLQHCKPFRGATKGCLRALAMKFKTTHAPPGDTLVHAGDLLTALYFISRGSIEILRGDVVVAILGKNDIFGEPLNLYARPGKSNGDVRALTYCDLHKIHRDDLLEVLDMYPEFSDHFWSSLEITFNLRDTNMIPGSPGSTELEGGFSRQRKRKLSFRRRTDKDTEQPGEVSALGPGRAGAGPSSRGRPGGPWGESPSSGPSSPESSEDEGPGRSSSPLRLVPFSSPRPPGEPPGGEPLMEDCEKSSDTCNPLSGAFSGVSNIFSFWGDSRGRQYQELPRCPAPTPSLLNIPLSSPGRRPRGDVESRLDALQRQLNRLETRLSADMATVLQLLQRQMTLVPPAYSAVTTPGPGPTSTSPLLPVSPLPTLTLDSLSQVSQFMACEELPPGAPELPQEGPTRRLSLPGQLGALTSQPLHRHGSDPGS
Another data set deals with Cytochrome P450 3A4 (Homo sapiens, UniProt P08684). In words: Inhibition of CYP3A4. It counts as ADME.
Sequence of Cytochrome P450 3A4 (P08684 whole entry): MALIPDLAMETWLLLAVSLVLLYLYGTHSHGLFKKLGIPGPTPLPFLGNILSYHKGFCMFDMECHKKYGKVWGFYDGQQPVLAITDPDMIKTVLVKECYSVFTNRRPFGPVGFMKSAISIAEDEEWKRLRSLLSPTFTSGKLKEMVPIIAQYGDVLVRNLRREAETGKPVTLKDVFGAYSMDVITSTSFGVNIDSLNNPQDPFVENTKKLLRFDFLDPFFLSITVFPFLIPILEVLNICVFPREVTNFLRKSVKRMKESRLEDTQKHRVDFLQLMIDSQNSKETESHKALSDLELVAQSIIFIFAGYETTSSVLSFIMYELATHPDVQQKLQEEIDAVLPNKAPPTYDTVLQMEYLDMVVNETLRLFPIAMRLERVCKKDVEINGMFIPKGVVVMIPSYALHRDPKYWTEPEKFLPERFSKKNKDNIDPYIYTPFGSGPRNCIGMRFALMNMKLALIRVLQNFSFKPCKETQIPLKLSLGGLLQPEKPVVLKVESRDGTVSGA
Data set [4] in a line: Drug level in Wistar rat brain at 30 mg/kg, po after 2 hrs. It counts as ADME, organism-based. More on the design: dose 30 mg/kg, route oral. The note with it: read-out: Drug uptake. Summed up:
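Male Wistar rats, ∼220 g. Oral dose of 30 mg/kg in 5% cremophor in sterile water (5 mL/kg), with haloperidol 1.5 mg/kg ip 1 h before the bar test. Brain collected 2 h after dosing. Half-brain homogenates centrifuged, supernatant analysed by LC-MS/MS (positive ESI, MRM). Quantified against brain-matrix calibration standards by internal-standard peak-area ratio on a 1/x-weighted linear curve.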

Another data set concerns Rattus norvegicus. In words: Effect on haloperidol-induced catalepsy in Wistar rat at 30 mg/kg, po after 2 hrs. It counts as functional, organism-based. More on the design: dose 30 mg/kg. In a few lines:
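Male Wistar rats, ∼220 g, habituated 1 week, 24 per experiment. Oral dose of 30 mg/kg in 5% cremophor/sterile water (5 mL/kg) 2 h before testing, haloperidol 1.5 mg/kg ip 1 h before. Bar test: forepaws placed on 8.0 cm bar, three 30 s trials 3 min apart. Descent latency averaged per rat and compared with vehicle, p < 0.05.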

The source made the active and inactive calls. No cut-off for these calls is given here.

Sequence of Adenosine receptor A2a (Rattus norvegicus, UniProt P30543) (P30543 whole entry): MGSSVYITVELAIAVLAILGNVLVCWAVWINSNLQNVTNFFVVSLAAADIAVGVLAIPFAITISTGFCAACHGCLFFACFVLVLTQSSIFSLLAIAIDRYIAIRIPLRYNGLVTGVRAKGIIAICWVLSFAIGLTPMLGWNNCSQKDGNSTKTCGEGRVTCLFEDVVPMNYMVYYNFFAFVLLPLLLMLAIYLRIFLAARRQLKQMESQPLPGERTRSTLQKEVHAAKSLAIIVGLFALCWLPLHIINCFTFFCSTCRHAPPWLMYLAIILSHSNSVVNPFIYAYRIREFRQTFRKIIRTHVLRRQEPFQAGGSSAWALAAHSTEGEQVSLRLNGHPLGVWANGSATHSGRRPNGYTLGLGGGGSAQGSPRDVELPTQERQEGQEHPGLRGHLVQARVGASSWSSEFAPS
Sequence of Adenosine receptor A2a (Homo sapiens, UniProt P29274) (P29274 whole entry): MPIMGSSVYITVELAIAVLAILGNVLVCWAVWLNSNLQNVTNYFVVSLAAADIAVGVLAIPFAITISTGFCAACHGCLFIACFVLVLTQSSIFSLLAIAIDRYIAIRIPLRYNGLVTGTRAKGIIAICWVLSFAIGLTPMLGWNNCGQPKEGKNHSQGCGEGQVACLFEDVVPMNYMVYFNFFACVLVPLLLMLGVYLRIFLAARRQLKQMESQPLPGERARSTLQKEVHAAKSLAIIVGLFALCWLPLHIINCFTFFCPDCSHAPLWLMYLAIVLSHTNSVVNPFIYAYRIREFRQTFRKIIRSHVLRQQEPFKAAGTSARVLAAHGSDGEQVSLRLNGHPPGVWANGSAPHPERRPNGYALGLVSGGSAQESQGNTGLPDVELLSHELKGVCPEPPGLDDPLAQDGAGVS

As for `COC1CCN(CC(=O)Nc2cc(-n3nc(C)cc3C)nc(-c3ccc(C)o3)n2)CC1`, the inhibition constant Ki (usually the dissociation constant of the complex between target and ligand, obtained from inhibition or displacement) on Adenosine receptor A2a [1] is 1600 nM; on Adenosine receptor A1, 1210 nM; at Adenosine receptor A2a [2] it was 15 nM. Also, in the data set listed under Homo sapiens, the Ratio Ki is 81.

Take `Cc1cc(C)n(-c2cc(NC(=O)CN3CCC[C@@H](CN(C)C)C3)nc(-c3ccc(C)o3)n2)n1`: the values for the inhibition constant Ki on Adenosine receptor A2a [1], at Adenosine receptor A1 and on Adenosine receptor A2a [2] were 14 nM, 71 nM and 1.5 nM, respectively. Further, the Ratio Ki in the data set filed under Homo sapiens was found to be 47.

As for `Cc1cc(C)n(-c2cc(NC(=O)CN3CCN(C)CC3)nc(-c3ccc(C)o3)n2)n1`, at Adenosine receptor A2a [1], the affinity corresponds to a Ki of 131 nM. The Inhibition entry at Cytochrome P450 2D6 and on Cytochrome P450 3A4 was “Not Active” throughout. Moreover, in the data set filed under Homo sapiens, the Ratio Ki stood at 71. For the same compound, in data set [3], the midpoint of inhibition, the IC50, lay at 950 nM.

Turning to `Cc1cc(C)n(-c2cc(NC(=O)CCN3CC[C@H](N(C)C)C3)nc(-c3ccc(C)o3)n2)n1`, the inhibitory constant (Ki) at Adenosine receptor A2a [1] is 41 nM; at Adenosine receptor A1 it was 630 nM; at Adenosine receptor A2a [2] it was 2.4 nM. The concentration at 2 h in data set [4] was 250 ng/g. Moreover, the Ratio Ki in the data set filed under Homo sapiens was 263. Moreover, the outcome with Rattus norvegicus was Active. In addition, the IC50 (in general, the concentration that gives 50% inhibition) in data set [3] worked out at 2280 nM.

In the case of `CC(=O)N1CCN(CC(=O)Nc2cc(-n3nc(C)cc3C)nc(-c3ccc(C)o3)n2)CC1`, the inhibition constant (Ki) is 170 nM at Adenosine receptor A2a [1], 540 nM on Adenosine receptor A1 and 3.6 nM at Adenosine receptor A2a [2]. The Ratio Ki in the data set filed under Homo sapiens was 150.

On to `Cc1cc(C)n(-c2cc(NC(=O)CC3CCN(C)CC3)nc(-c3ccc(C)o3)n2)n1`, for which the Ki was found to be 103 nM at Adenosine receptor A2a [1], 1020 nM on Adenosine receptor A1 and 5.4 nM on Adenosine receptor A2a [2].

As to `Cc1cc(C)n(-c2cc(NC(=O)CN3CCC[C@H](CN(C)C)C3)nc(-c3ccc(C)o3)n2)n1`, the figures for the inhibitory constant (Ki) at Adenosine receptor A2a [1], on Adenosine receptor A1 and at Adenosine receptor A2a [2] were 87 nM, 890 nM and 10 nM, respectively. In the data set filed under Homo sapiens, the Ratio Ki amounted to 89.

For the compound `Cc1cc(C)n(-c2cc(NC(=O)CN3CCCC3)nc(-c3ccc(C)o3)n2)n1`, the Ratio Ki in the data set filed under Homo sapiens stood at 40. Moreover, the inhibitory constant (Ki) at Adenosine receptor A1 was 347 nM; at Adenosine receptor A2a [2], 8.6 nM.

Consider `Cc1cc(C)n(-c2cc(NC(=O)CN3CC[C@H](CN(C)C)C3)nc(-c3ccc(C)o3)n2)n1`, for which the inhibition constant (Ki) at Adenosine receptor A2a [1] was 34 nM; at Adenosine receptor A1 it was 550 nM; at Adenosine receptor A2a [2] it was 11 nM.

For the compound `Cc1cc(C)n(-c2cc(NC(=O)CN3CCOCC3)nc(-c3ccc(C)o3)n2)n1`, the inhibition constant (Ki) at Adenosine receptor A2a [1] stood at 430 nM; on Adenosine receptor A1, 500 nM; on Adenosine receptor A2a [2] it was 5.7 nM. Also, the Ratio Ki in the data set filed under Homo sapiens came out at 88.

`CCN1CCN(CC(=O)Nc2cc(-n3nc(C)cc3C)nc(-c3ccc(C)o3)n2)CC1`: the inhibition constant (Ki) is 270 nM on Adenosine receptor A2a [1], 1880 nM at Adenosine receptor A1 and 11 nM on Adenosine receptor A2a [2]. Besides, the Ratio Ki in the data set filed under Homo sapiens amounted to 171.

For `Cc1cc(C)n(-c2cc(NC(=O)CCN(C)C)nc(-c3ccc(C)o3)n2)n1`, the inhibition constant (Ki) on Adenosine receptor A2a [1] was 43 nM; on Adenosine receptor A1, 210 nM; at Adenosine receptor A2a [2], 2.1 nM.

Regarding `CCN[C@@H]1CCN(CC(=O)Nc2cc(-n3nc(C)cc3C)nc(-c3ccc(C)o3)n2)C1`, in the data set listed under Homo sapiens, the Ratio Ki came out at 71. The Ki on Adenosine receptor A1 is 270 nM; on Adenosine receptor A2a [2], 3.8 nM.

`Cc1cc(C)n(-c2cc(NC(=O)CN3CC[C@H](N(C)C)C3)nc(-c3ccc(C)o3)n2)n1`: the Ki on Adenosine receptor A2a [1] came to 160 nM; at Adenosine receptor A1, 940 nM; on Adenosine receptor A2a [2] it was 3.7 nM. Besides, the concentration at 2 h in [4] amounted to 1900 ng/g. Also, the Ratio Ki in the data set listed under Homo sapiens was 254. The outcome in the data set on Rattus norvegicus was Active. In data set [3], this compound showed an IC50 of 600 nM.

As to `Cc1cc(C)n(-c2cc(NC(=O)CN3CCCN(C)CC3)nc(-c3ccc(C)o3)n2)n1`, the Ki on Adenosine receptor A2a [1] is 46.7 nM; on Adenosine receptor A1, 2100 nM; on Adenosine receptor A2a [2], 10 nM. Further, the Ratio Ki in the data set filed under Homo sapiens was determined as 210. The IC50 in data set [3] was determined as 285 nM.

Turning to `Cc1cc(C)n(-c2cc(NC(=O)CN3CC[C@@H](N(C)C)C3)nc(-c3ccc(C)o3)n2)n1`, the Ratio Ki in the data set filed under Homo sapiens turned out to be 66. Besides, the Ki was 262 nM at Adenosine receptor A1 and 4 nM at Adenosine receptor A2a [2].

With `CCN[C@H]1CCN(CC(=O)Nc2cc(-n3nc(C)cc3C)nc(-c3ccc(C)o3)n2)C1`, the Ki at Adenosine receptor A2a [1] amounted to 37 nM; on Adenosine receptor A1, 370 nM; on Adenosine receptor A2a [2], 2.5 nM. For the same compound, the Ratio Ki in the data set filed under Homo sapiens was 148. For the same compound, the midpoint of inhibition in data set [3], the IC50, lay at 420 nM.

As to `Cc1cc(C)n(-c2cc(NC(=O)CN3CC[C@H](OC(C)C)C3)nc(-c3ccc(C)o3)n2)n1`, the Ratio Ki in the data set listed under Homo sapiens turned out to be 27. The figures for the inhibitory constant (Ki) at Adenosine receptor A1 and at Adenosine receptor A2a [2] were 2300 nM and 86 nM, respectively.

As for `Cc1cc(C)n(-c2cc(NC(=O)CN3CCC(CN(C)C)CC3)nc(-c3ccc(C)o3)n2)n1`, the Ki at Adenosine receptor A2a [1] turned out to be 25 nM; at Adenosine receptor A1, 380 nM; on Adenosine receptor A2a [2], 2.9 nM. In addition, the Ratio Ki in the data set filed under Homo sapiens is 131. For the same compound, half-maximal inhibition in data set [3] (IC50) required 1670 nM.

Consider `Cc1cc(C)n(-c2cc(NC(=O)CN3CCCOCC3)nc(-c3ccc(C)o3)n2)n1`, for which the Ki on Adenosine receptor A2a [1] is 230 nM; at Adenosine receptor A1, 630 nM; on Adenosine receptor A2a [2], 6 nM. The Ratio Ki in the data set filed under Homo sapiens came to 105.

Turning to `Cc1cc(C)n(-c2cc(NC(=O)CN3CC[C@@H](CN(C)C)C3)nc(-c3ccc(C)o3)n2)n1`, the inhibition constant Ki on Adenosine receptor A2a [1] came to 27.8 nM; at Adenosine receptor A1 it was 220 nM; on Adenosine receptor A2a [2], 2.1 nM.

For the compound `CCN(CC)[C@H]1CCN(CC(=O)Nc2cc(-n3nc(C)cc3C)nc(-c3ccc(C)o3)n2)C1`, the inhibition constant (Ki) at Adenosine receptor A2a [1] was 155 nM; at Adenosine receptor A1, 2600 nM; at Adenosine receptor A2a [2] it was 4.4 nM. Besides, the Ratio Ki in the data set filed under Homo sapiens amounted to 591.
